Compound activity from PubChem BioAssay.
In the library only some 2.1% were active in any assay of this set; here they are far more common.
Cneo AK release: causes C. neoformans cell lysis | 360,000 tested, 0.2% active | adenylate kinase release luminescence, 4 h; normalised: neutral wells 0, clomiphene wells 100 | lysis activity, % at 15 µM;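 active = mean lysis activity across replicates of at least 80%, whatever share of replicates individually reach that level; inactive = mean lysis activity below 80%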
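Material: C. neoformans cells | Amount: Yeast cell density of 5 × 10^6 cells/mL | Medium: Fresh YPD growth medium | Dosing: Single dose | Times: Static 4 h at 37 °C with compound, 1 h detection | Detection: AK luminescence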
Statin myotox sup: suppression of simvastatin myotoxicity; C2C12 myotubes + simvastatin, ATP luminescence, 48 h; scaled: DMSO 0, geranylgeraniol control 100; rescue of ATP level, % at 7.49 µM; 330,000 tested, 0.78% active; AID 602340;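 active = mean ATP rescue above about 67%, or every replicate alone reaching that limit, limit read from the data, passing the limit was not always enough; inconclusive = no clear call, values can overlap the other calls; inactive = mean under the limit and some replicate under it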;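 note: myotubes were challenged with 10 µM simvastatin during compound exposure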
DENV2 CPE rescue: inhibitors of DENV2 cytopathic effect; DENV2-infected cells, cytopathic effect rescue, plate reader; CPE inhibition, % at 9.99 µM; 350,000 tested, 1.7% active; AID 651640; in the data active = CPE inhibition above about 20%, passing the limit was not always enough; inconclusive = no clear call, values can overlap the other calls; tested in BHK-21 cells;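 note: 0% = median of neutral control wells and 100% = median of positive control wells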
Xi reactivation: activators of X-chromosome reactivation in mouse fibroblasts. activation, % at 7.58 µM. XiGFP mouse fibroblasts, % GFP-positive cells imaging, 3 d; cells co-treated with 5-aza-dC sensitizer; scaled so ellipticine positive control = 100%. AID 743238. 360,000 tested, 0.055% active;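 active = mean normalized replicate activation at least 10% and every replicate at or above 10%; inconclusive = only one of the two criteria met; inactive = mean below 10% and not all replicates reach 10%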;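 note: 0% = median of on-plate neutral control wells and 100% = ellipticine 6 µM median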
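Schedule: 3 d treatment, 15 min room-temperature fixation; system: 68-5-11 XiGFP fibroblast line; buffer or medium: DMEM plus 5-aza-dC sensitizer; control set: ellipticine 6 µM positive control; compound: one concentration, pinned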
* marks the source's active call; other numbers are inactive results; u = inconclusive; x = not tested or not shown; ! = not confirmed by another sample.

SMILES | Cneo AK release | Statin myotox sup | DENV2 CPE rescue | Xi reactivation
CCN(CC)c1ccc2cc(C(=O)NCc3ccc(F)cc3)c(=N)oc2c1 | 0.0 | -1.5 | 26.3* | 0.1
Cc1[nH]nc2c1/C(=N\O)CC(C)(C)C2 | 1.0 | 100.6* | x | x
N#C[C@H]1[C@H](c2ccc(C#Cc3ccccc3F)cc2)[C@H](CO)N1C(=O)C1CC1 | -9.9 | -9.5 | 30.2* | 0.4
COc1ccc(C#Cc2ccc([C@@H]3[C@@H](CO)N4CCCCN(C(=O)Nc5ccc(F)cc5)C[C@H]34)cc2)cc1 | -0.1 | x | -13.2 | 0.1
C[C@@H]1CCCCO[C@@H](CN(C)C(=O)Nc2cccc3ccccc23)[C@H](C)CN([C@H](C)CO)C(=O)c2cc(NC(=O)Cc3ccccc3)ccc2O1 | 1.3 | 59.3 | 19.8 | -0.3
COc1ccc2c3c(n(C)c2c1)[C@@H](CO)N(C)CC31CCN(C(=O)C2CCC2)CC1 | x | x | -1.3 | 0.1
C[C@@H]1CCCCO[C@@H](CN(C)S(=O)(=O)c2ccccc2)[C@H](C)CN([C@@H](C)CO)C(=O)c2cc(NS(=O)(=O)c3cn(C)cn3)ccc2O1 | -0.9 | x | 0.5 | 0.3
C[C@@H]1CCCCO[C@@H](CN(C)C(=O)Nc2ccc(F)cc2)[C@H](C)CN([C@@H](C)CO)C(=O)c2cc(NC(=O)c3ccccc3)ccc2O1 | 52.2 | x | -9.8 | -0.3
COC(=O)C[C@H]1CC[C@@H]2[C@H](COc3ccc(NC(=O)Nc4cccc(C)c4)cc3C(=O)N2C)O1 | -3.2 | 15.1 | -1.7 | 0.3
Cc1ccc(S(=O)(=O)Nc2ccc3c(c2)CC(=O)N([C@H](C)CO)C[C@@H](C)[C@@H](CN(C)Cc2ccc(Oc4ccccc4)cc2)O3)cc1 | -8.3 | 62.4 | 38.2* | 0.6
COc1ccc(CN(C)C[C@@H]2OCCCC[C@H](C)Oc3ccc(N(C)C)cc3C(=O)N([C@H](C)CO)C[C@@H]2C)cc1 | 94.1* | -9.2 | x | 0.3
COc1ccc(-c2ccc3c(c2)[C@@H]2[C@@H](CCN2Cc2ccccc2F)[C@H](CO)N3)cc1 | x | x | 23.1* | 0.1
CN(C)C(=O)C[C@@H]1CC[C@H]2[C@@H](COc3ccc(NS(=O)(=O)c4cccc(F)c4)cc3C(=O)N2C)O1 | 7.2 | 0.7 | -4.8 | -0.1
COc1ccc(CC(=O)OCC(=O)c2c(N)n(C)c(=O)n(C)c2=O)cc1OC | -2.2 | -2.7 | 17.2 | 0.0
CO[C@H]1CN(C)C(=O)c2cc(NS(=O)(=O)c3ccc(C)cc3)ccc2OC[C@@H](C)N(C)C[C@H]1C | 0.1 | -1.2 | 11.1 | 0.2
CCOC1=C2CN(S(=O)(=O)c3ccc(C)cc3)[C@H](c3ccccc3)C[C@H]2[C@H]2C(=O)N(c3ccccc3)C(=O)[C@H]2C1 | 1.2 | -10.4 | 49.1* | 0.0
NC(=O)C1(C(N)=O)OC1c1ccccc1 (stereo unspecified) | x | x | 1.1 | 0.1
CCOC(=O)N1CCC(NCCNC(=O)c2ccc(Cl)cc2)CC1 | 0.5 | 0.2 | x | x
C[C@H](CO)N1C[C@H](C)[C@H](CN(C)C(=O)Nc2ccc(C(F)(F)F)cc2)OCCCC[C@H](C)Oc2ccc(NC(=O)Nc3ccc(C(F)(F)F)cc3)cc2C1=O | 14.4 | x | -5.9 | 0.5
COc1ccc(CN(C)C[C@H]2OCCCC[C@H](C)Oc3ccc(NC(=O)CCC(F)(F)F)cc3C(=O)N([C@H](C)CO)C[C@@H]2C)cc1 | 0.3 | x | 28.8* | -0.1
C[C@@H]1CN([C@H](C)CO)C(=O)Cc2cc(NS(C)(=O)=O)ccc2O[C@@H]1CN(C)Cc1ccc(Oc2ccccc2)cc1 | -0.2 | 9.4 | 5.2 | 0.0
O=C(COc1cccnc1[N+](=O)[O-])Nc1ccccc1Sc1ccccc1 | 2.4 | x | 32.5* | 0.2
O=C(COC(=O)c1cc(Cl)nc2ccccc12)c1ccc(Cl)cc1 | 4.9 | 1.6 | 62.7* | 0.3
COC(=O)C[C@@H]1C=C[C@H](NS(=O)(=O)c2ccc(OC)cc2)[C@@H](CO)O1 | 12.4 | -12.3 | 9.8 | 0.2
CCOCCn1c(COc2ccccc2)nc2ccccc21 | -0.6 | 122.4* | x | x
SMILES | Cneo AK release | Statin myotox sup | DENV2 CPE rescue | Xi reactivation
CCN1CCN(Cc2ccc(NC(=O)c3cc(NC(=O)c4cc(C)on4)cc(OC)c3)cc2C(F)(F)F)CC1 | 2.7 | -20.1 | -9.2 | 0.0
C[C@@H](CN1C2=NC[C@H](Cc3ccccc3)N2C[C@H]1Cc1ccc(O)cc1)NC(=O)CCC1CCCCC1 | 11.4 | -31.0 | 40.8* | 0.0
Cc1ccc(-c2cnc3c(c2)C(=O)N([C@H](C)CO)C[C@H](C)[C@H](CN(C)Cc2ccccc2C(=O)O)O3)cc1 | -1.2 | 5.2 | 9.7 | 0.5
Cc1ccc(N=C2NC(=O)/C(=C\c3ccsc3)S2)c(C)c1 | -2.9 | x | 96.2* | 0.0
FC(F)(F)c1cccnc1Oc1ccc(C2=NCCS2)cc1 | 3.6 | x | 68.4* | 0.5
O=C(CC1CC1)N1CC(=O)N2[C@@H](CO)[C@@H](c3ccc(C#Cc4ccccc4)cc3)[C@@H]2C1 | x | x | 2.8 | 0.3
COCC(=O)N1[C@H](C#N)[C@H](c2ccc(C#Cc3ccccc3F)cc2)[C@H]1CO | 83.0* | -2.9 | u | -0.1
Cc1cccc(NC(=O)c2cc(Cl)nc3ccccc23)c1 | 0.3 | 93.0* | x | x
C[C@@H]1CCCCO[C@H](CN(C)C(=O)Nc2ccc3c(c2)OCO3)[C@H](C)CN([C@@H](C)CO)C(=O)c2cc(NC(=O)Nc3cccc4ccccc34)ccc2O1 | -3.2 | 7.0 | 9.1 | 0.3
CNC[C@H]1Oc2ccc(NC(=O)Nc3ccccc3)cc2CC(=O)N([C@@H](C)CO)C[C@H]1C | 2.1 | 1.0 | 13.0 | 0.0
COC(=O)[C@@]1(Cc2ccccc2)[C@H]2C(=O)N(Cc3ccccc3)C(=O)[C@H]2[C@H]2CN=C(SCc3ccc(Cl)cc3)N21 | 2.7 | -12.7 | 84.5* | 0.2
Cc1cc(C)n(CC(=O)O)n1 | 0.1 | x | x | x
C[C@@H]1CN([C@@H](C)CO)C(=O)CCCn2nncc2CO[C@H]1CN(C)Cc1cccc2c1OCCCO2 | 1.7 | -1.8 | 45.4*! | 0.1
CCC1=C(c2ccc(C)cc2)S(=O)(=O)N=C1N1CCC(C(=O)NCCCN2CCCCC2C)CC1 (stereo unspecified) | 0.9 | 115.4* | 0.0 | 0.1
O=C(NC[C@H]1[C@H](c2ccccc2)[C@@H](CO)N1Cc1cccnc1)c1ccccn1 | 75.0 | 3.7 | 37.9* | -0.1
CCOC(=O)C1=C(C)N(C[C@@H]2CC[C@@H](Cc3ccc4cc(OC)ccc4c3)O2)C(=O)NC1c1ccccc1 (stereo partly specified) | 1.4 | -0.2 | 48.7* | 0.1
CCn1c2c(n(C(C)=O)c1=O)C[C@@H](c1ccccc1)[C@@H](C)[C@@H](C(=O)N1CCCC1)C2 | x | x | 49.7* | 0.0
Cc1ccccc1NS(=O)(=O)c1ccc(S(=O)(=O)N2CCCC2)cc1 | -0.5 | 12.7 | 22.4* | 0.5
COc1cc(C)c(Cl)cc1S(=O)(=O)NCCN1CCOCC1 | 2.8 | 123.3* | x | x
